CR mimetic SO – lowers age-related superoxide in aged yeast cells | 330,000 tested, 0.18% active | S. cerevisiae aged cells, superoxide DHE fluorescence; active compounds read low | superoxide response (% of plate mean), % at 10 µM;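 active means superoxide response under a set limit, about three screen SD below normal, cut at about 65% in these data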;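 further: yeast aged for seven days with compound at 30 °C before DHE staining; 100% = average MFI of all compound-treated wells on the plate with controls excluded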
SR-BI HDL uptake – inhibitors of mouse SR-BI mediated HDL lipid uptake. 320,000 tested, 0.96% active. ldlA[mSR-BI] CHO cells, DiI-HDL uptake fluorescence, 3 h. AID 488896. Q61009. inhibition, % at 12.5 µM;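 active means mean replicate inhibition of at least 70% and a set share of replicates each scoring 70 or more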;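 further: 0% = median of neutral control wells and 100% = median of positive control wells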
SR-BI DiI-HDL act – activators of SR-BI mediated HDL lipid uptake; CHO ldlA[mSR-BI] cells, DiI-HDL uptake fluorescence, 3 h; 100 = double the neutral-control signal; activation, % at 12.5 µM; 320,000 tested, 0.096% active; AID 504775;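 active means mean replicate activation of at least 60% and every replicate at or above 60%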;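 further: 0% = median plate neutral-control signal and 100% = twice that signal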
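Material – SR-BI-overexpressing, LDLR-lacking CHO cells · Medium – BSA-supplemented, HEPES-buffered Ham's F12, pH 7.4 · Doses – single concentration · Times – compound with DiI-HDL co-incubation, 3 h at 37 °C · Measured by – bottom-read fluorescence, 550/595 nm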
SMARCA2 activ – SMARCA2 function activation, primary screen. activation, % at 9.1 µM. AID 652017. MG213 cells, MMTV-luciferase reporter, dexamethasone, overnight. 370,000 tested, 1% active; in the data active means activation above about 7.8%;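 further: 0% = vehicle wells and 100% = reference activator wells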
Hep lipid drop – hepatic lipid droplet formation modulation; AML12 mouse hepatocytes, oleate lipid droplets, BODIPY imaging; inhibition, % at 6.5 µM; 240,000 tested, 0.4% active; AID 1656;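 active means lipid droplet intensity inhibited by at least 50%, with more than 500 cells counted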
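Material: mouse AML12 hepatocyte cell line, fixed after treatment; Timing: compound with oleate, overnight; Technique: high-content imaging of BODIPY-stained droplets and DAPI nuclei; Probe or stimulus: oleate, 100 µM final; Dosing: compound at 6.5 µM only.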
AHR act – activates the human aryl hydrocarbon receptor; P35869; AHR-responsive luciferase reporter cells, luminescence; activation, % at 5 µM; 320,000 tested, 2.5% active; AID 2796; in the data active means activation above about 47%;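 further: 0% = vehicle wells and 100% = reference agonist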
AHR act confirm – confirmation of human aryl hydrocarbon receptor activators | shares compounds with AHR act | human cells, AHR-responsive luciferase reporter, luminescence | activation, % at 9 µM | 2,300 tested, 87% active | AID 2845; in the data active means activation above about 49%;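 further: HepG2 hepatoma cells carrying a DRE-driven firefly luciferase reporter; 0% = vehicle wells and 100% = reference agonist wells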
PXR act counter – PXR activation, counter-screen for AHR activators; 2,300 tested, 88% active; activation, % at 11.6 µM; cell-based PXR reporter, luciferase luminescence; shares compounds with AHR act; in the data active means activation above about 11%;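 further: human hepatoma DPX-2 cells expressing full-length human PXR; 0% = DMSO and 100% = reference agonist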
Target sequence (O75469 whole entry, looked up): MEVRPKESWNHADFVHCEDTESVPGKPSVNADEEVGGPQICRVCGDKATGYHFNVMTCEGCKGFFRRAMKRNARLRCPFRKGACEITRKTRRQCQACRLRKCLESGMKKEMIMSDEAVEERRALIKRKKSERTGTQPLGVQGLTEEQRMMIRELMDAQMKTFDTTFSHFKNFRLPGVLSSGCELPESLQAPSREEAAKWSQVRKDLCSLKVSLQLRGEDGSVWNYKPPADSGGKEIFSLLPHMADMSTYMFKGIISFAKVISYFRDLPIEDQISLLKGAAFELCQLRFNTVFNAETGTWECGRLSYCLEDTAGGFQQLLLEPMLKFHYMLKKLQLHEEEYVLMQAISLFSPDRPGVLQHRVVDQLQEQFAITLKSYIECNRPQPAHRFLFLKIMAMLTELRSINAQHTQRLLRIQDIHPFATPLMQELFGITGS
Active calls of the source: *; ? = inconclusive; · = no result given. Rows were chosen to be rich in hits. Some 4.3% of all compounds tested hit in one or more screens of this group.

SMILES	CR mimetic SO	SR-BI HDL uptake	SR-BI DiI-HDL act	SMARCA2 activ	Hep lipid drop	AHR act	AHR act confirm	PXR act counter
COC(=O)[C@]12C[C@H](CC(=O)N3CCCCC3)C(=O)N(CCC3=CCCCC3)C1=C[C@H](C(C)C)O[C@@H]2C1CC1	·	·	·	-1.7	·	·	·	·
Clc1cccc(/C=N\Nc2nccs2)c1	101.8	14.7	-14.7	2.2	·	116.6*	121.6*	37.4*
O=C1CSC(c2ccc(F)cc2)N1c1nc2ccccc2s1 (configuration not stated)	69.8	-1.8	1.8	4.9	-0.3	149.1*	98.2*	62.9*
CC(=O)N/N=c1\sc2ccccc2n1C	97.8	2.3	-2.3	7.4	-1.8	29.2	·	·
COc1cc2[nH]c(-c3ccc(C)cc3)cc(=O)c2cc1OC	111.4	-21.7	21.7	2.8	-1.1	133.8*	78.0*	12.7*
COc1ccccc1C(=O)NCC(=O)N/N=C/c1cn[nH]c1-c1ccccc1	91.0	-35.8	35.8	-3.1	-7.7	155.7*	111.3*	12.0*
Cc1ccc2c(c1)c1nnc(SCC(=O)NC3CC3)nc1n2C	89.5	-9.1	9.1	-2.0	-11.8	79.4*	100.2*	19.1*
O=C(CN1C2=NCCN2c2ccccc21)C12CC3CC(CC(C3)C1)C2	110.9	-2.9	2.9	-0.3	·	82.4*	47.9*	57.8*
O=C(Nc1ccccc1N1CCCC1)c1cccc(F)c1	100.6	27.4	-27.4	-1.5	-1.6	3.1	·	·
O=C(Cn1nnc(-c2ccc(N3CCOCC3)cc2)n1)c1ccc(F)cc1	·	·	·	-3.4	·	·	·	·
CC(=O)c1c(C)[nH]c(C(=O)NCCc2ccccc2)c1C	98.0	12.3	-12.3	4.9	·	116.3*	70.0*	78.8*
CC(=O)Nc1cccc(-c2csc(Nc3ccccn3)n2)c1	82.8	46.9	-46.9	6.1	·	85.1*	73.9*	8.2
Cc1occc1C(=O)NNC(=O)Nc1ccc(F)cc1F	98.0	-4.2	4.2	1.1	3.5	0.6	·	·
CC(=O)c1ccc(NC(=O)C2=CC(c3cccs3)=NS(=O)(=O)N2C)cc1	92.4	-5.3	5.3	-2.0	-13.8	0.4	·	·
CCOc1ccc(NC(=O)CN(C)C(=O)c2cc(-c3ccc(OC)cc3)nc3ccccc23)cc1OCC	100.0	39.9	-39.9	0.6	·	5.4	·	·
Cc1ccc2c(c1)[nH]c1c(=O)n(CCN3CCCCC3)cnc12	92.3	-43.9	43.9	0.9	·	94.0*	105.4*	76.3*
Cc1cc(O)c(-c2cc(C(=O)Nc3sc4c(c3C(=O)NCc3ccco3)CCC4)[nH]n2)cc1C	105.7	·	·	-0.2	19.4	3.5	·	·
O=c1c(-c2ccc(Cl)cc2)cnc2n1CCS2	95.5	-9.6	9.6	-4.1	16.1	115.9*	130.5*	52.6*
O=S1(=O)c2ccc(N3CCSCC3)cc2Oc2ccccc2CN1Cc1cn(Cc2ccc(Cl)cc2)nn1	·	·	·	-0.9	·	·	·	·
COCCCn1nnnc1SCC(=O)Nc1nc2ccccc2s1	97.7	-20.2	20.2	0.9	3.9	112.3*	101.4*	61.5*
CC(=O)Nc1cccc(-c2cn3ccc(C)cc3n2)c1	77.9	17.5	-17.5	4.6	-13.3	7.8	·	·
CCOC(=O)Cc1cc(-c2ccc(OC)cc2)nc2ccc3ccccc3c12	112.9	48.8	-48.8	0.0	-6.2	128.6*	107.6*	16.3*
CC1CC(C)CN(c2oc(Cc3ccccc3)nc2C#N)C1 (configuration not stated)	90.3	12.8	-12.8	-1.0	-13.5	7.8	·	·
Brc1ccc(-c2noc(CCc3ccccc3)n2)o1	90.6	-15.7	15.7	1.4	·	7.5	·	·
COC(=O)C1CN(Cc2cn(Cc3ccc(F)cc3)nn2)CCS(=O)(=O)N1Cc1ccc(OC)cc1 (configuration not stated)	·	·	·	-4.4	·	·	·	·
COc1cc(-c2nc(-c3ccc(Br)o3)no2)cc(OC)c1OC	110.4	?	-72.8	-4.7	·	91.4*	84.3*	13.9*
CCCCCn1nnnc1C1(C)CSCC(=O)N1Cc1ccco1 (configuration not stated)	·	·	·	1.2	·	·	·	·
COC(=O)c1cc2c(c3c4cc(F)ccc4n(S(=O)(=O)c4ccc(C)cc4)c13)C(=O)N(Cc1ccccc1)C2	·	·	·	-4.1	·	·	·	·
CC[C@@H](C)[C@H](NC(=O)Cc1c(C)c2cc3c(C)coc3c(C)c2oc1=O)C(=O)O	103.6	·	·	1.3	·	0.1	·	·
CC(=O)Nc1nc(C)c(-c2csc(Nc3ccccn3)n2)s1	95.3	59.9	-59.9	0.2	5.6	116.2*	107.8*	31.9*
